The target in test [1] is T1, hpol η binding to primer–template DNA (Homo sapiens, UniProt Q9Y253).
T1 sequence (Q9Y253 1-437): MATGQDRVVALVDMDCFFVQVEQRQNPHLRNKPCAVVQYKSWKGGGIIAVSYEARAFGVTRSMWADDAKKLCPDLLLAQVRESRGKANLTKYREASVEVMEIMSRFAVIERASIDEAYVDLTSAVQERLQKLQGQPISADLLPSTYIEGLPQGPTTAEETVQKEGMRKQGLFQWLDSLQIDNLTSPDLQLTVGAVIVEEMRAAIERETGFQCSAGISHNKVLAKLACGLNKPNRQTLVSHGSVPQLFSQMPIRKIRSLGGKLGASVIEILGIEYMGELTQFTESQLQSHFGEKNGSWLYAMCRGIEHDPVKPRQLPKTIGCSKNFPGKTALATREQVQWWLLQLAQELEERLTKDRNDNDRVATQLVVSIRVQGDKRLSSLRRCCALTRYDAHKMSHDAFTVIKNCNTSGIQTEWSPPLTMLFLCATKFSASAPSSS
Put plainly: Fluorescence anisotropy DNA binding assay. To be noted: 1–12 μM inhibitor, also above the IC50.

The target in test [2] is T2, hpol η (Homo sapiens, UniProt Q9Y253).
T2 sequence (Q9Y253 1-437): T1 sequence (Q9Y253 1-437)
Put plainly: Steady-state kinetic analysis of hpol η activity. In kind it is biochemical.

Test [3] has as its system HAP-1 cells (hpol η-proficient, parental). Put plainly: Cell viability. In kind it is cell-based, human. Conditions: for Combination index (CI) with CDDP: Chou–Talalay. An outline of the steps: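 HAP-1 parental or CRISPR hpol η-null cells in IMDM with 10% FBS and 1% antibiotic/antimycotic, passage 8–10, seeded 5000 cells/well. Next day: CDDP 0–100 μM alone or with 0.1 or 1 μM test compound, 48 h. Cells washed twice in DPBS, then 2 μM Calcein-AM for 30 min at 25 °C; fluorescence ex 490/em 520 nm. Viability as % of untreated. […] Combination index by Chou–Talalay.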

The target of test [4] is T2, hpol η. Put plainly: HPG labeling / MS protein footprinting of hpol η. It is filed as binding. To be noted: 20 and 100 μM PNR-7-02. An outline of the steps: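 Protein footprinting: hpol η (10 μM) preincubated 10 min at 37 °C with 20 μM (1:2) or 100 μM (1:10) test compound in 50 mM HEPES pH 7.8, 10 mM MgCl₂, 10% DMSO. Then 500 μM HPG for 60 min at 37 °C in the dark; quenched with 200 mM arginine. SDS-PAGE, then MS. Modified arginine taken as fraction of total per residue, normalized to the HPG-alone sample.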

Test [5] has as its target T3, hpol ι (Homo sapiens, UniProt Q9UNA4).
T3 sequence (Q9UNA4 1-446): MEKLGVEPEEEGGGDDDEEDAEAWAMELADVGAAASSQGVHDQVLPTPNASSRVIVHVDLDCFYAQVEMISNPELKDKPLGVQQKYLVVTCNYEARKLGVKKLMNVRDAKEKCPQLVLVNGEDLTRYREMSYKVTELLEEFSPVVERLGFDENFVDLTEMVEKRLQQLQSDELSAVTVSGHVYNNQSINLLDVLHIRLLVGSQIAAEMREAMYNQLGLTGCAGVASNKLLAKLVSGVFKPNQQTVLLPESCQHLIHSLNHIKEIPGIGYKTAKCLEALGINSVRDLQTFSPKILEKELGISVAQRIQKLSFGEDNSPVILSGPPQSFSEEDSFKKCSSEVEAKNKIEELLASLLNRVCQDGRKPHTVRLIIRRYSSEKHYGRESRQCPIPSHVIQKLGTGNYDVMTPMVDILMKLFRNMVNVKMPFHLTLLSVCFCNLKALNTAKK
Put plainly: Gel-based pol extension assay, hpol ι. In kind it is biochemical. Conditions: relative to hpol η / hRev1. An outline of the steps:
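Gel extension assay with hpol ι core (residues 1–446) or hpol κ core (residues 19–526). Enzyme 2 nM preincubated 5 min with increasing test compound in 50 mM HEPES pH 7.5, 50 mM NaCl, 1 mM DTT, 0.1 mg/mL BSA, 10% glycerol. Started at 37 °C with 200 nM FAM-labeled 13/18-mer primer–template, 10 μM each dNTP, 5 mM MgCl₂. Quench: 20 mM EDTA/95% formamide, 95 °C. Triplicate; IC50 mean ± SD.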

Test [6] addresses T4, Dpo1 (Saccharolobus solfataricus, UniProt P26811).
T4 sequence (P26811 1-882): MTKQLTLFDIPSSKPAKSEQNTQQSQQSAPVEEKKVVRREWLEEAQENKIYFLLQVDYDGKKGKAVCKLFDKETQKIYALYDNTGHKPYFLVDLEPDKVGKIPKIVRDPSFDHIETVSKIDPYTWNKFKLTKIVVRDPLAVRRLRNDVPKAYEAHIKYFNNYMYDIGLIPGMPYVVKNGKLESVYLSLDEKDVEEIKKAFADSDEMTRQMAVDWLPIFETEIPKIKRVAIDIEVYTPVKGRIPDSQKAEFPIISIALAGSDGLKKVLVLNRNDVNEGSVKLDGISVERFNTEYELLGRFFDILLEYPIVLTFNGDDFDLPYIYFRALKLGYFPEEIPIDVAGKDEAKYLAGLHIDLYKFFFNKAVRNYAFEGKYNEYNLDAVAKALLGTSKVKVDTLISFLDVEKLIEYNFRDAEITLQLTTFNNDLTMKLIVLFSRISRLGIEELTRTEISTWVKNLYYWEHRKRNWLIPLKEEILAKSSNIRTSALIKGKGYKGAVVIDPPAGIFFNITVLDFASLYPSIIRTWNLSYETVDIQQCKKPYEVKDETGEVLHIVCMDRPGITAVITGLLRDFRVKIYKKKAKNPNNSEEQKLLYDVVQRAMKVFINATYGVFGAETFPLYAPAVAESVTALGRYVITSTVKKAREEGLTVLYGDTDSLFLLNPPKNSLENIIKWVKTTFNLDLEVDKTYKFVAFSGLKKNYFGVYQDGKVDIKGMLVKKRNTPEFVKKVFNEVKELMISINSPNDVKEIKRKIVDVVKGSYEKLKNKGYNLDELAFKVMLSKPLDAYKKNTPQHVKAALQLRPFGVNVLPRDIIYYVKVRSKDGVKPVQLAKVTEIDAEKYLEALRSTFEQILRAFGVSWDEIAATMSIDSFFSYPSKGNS
Put plainly: Fluorescence-based pol activity assay, Dpo1. It is filed as biochemical, Sulfolobus solfataricus. To be noted: 20 μM PNR-7-02.

With `O=C1NC(=S)NC(=O)C1=Cc1cn(Cc2ccc3ccccc3c2)c2ccc(Cl)cc12` [PNR-7-02, 5-((5-chloro-1-(naphthalen-2-ylmethyl)-1H-indol-3-yl)methylene)-2-thioxodihydropyrimidine-4,6-(1H,5H)-dione], the “Change in Kd,DNA for hpol η binding to DNA” value in test [1] is recorded as “less than 20%”. Besides, in test [2] (0–9 μM PNR-7-02), the “Effect on KM,dTTP of hpol η” value is “nonlinear increase”. Besides, the “Effect on kcat of hpol η” value in test [2] (PNR-7-02 near or below the IC50) is “no change”. Also, the “Combination index values with CDDP, hpol η-proficient cells (summary)” value in test [3] (hpol η-proficient cells co-treated with PNR-7-02) is given as 0.4–0.6. Also, the “Combination index (CI) with CDDP” value in test [3] (parental HAP-1, 0.1 μM PNR-7-02) is 0.47; in test [3] (parental HAP-1, 1 μM PNR-7-02), 0.59. In test [3] (parental HAP-1, both concentrations of inhibitor (0.1 and 1 μM)), the “Decrease of CDDP EC50 on co-treatment with PNR-7-02” value is recorded as greater than 2 fold. Further, the 50% effective concentration (EC50) in test [3] (read-out: EC50, cell viability, PNR-7-02 alone, hpol η-proficient parental HAP-1, 48 h) was determined as 4.6 µM. The “HPG modification of Arg351 of hpol η” value in test [4] was “completely abrogated”. In addition, the “Increase in IC50 against hpol η (so in the source); first of 'hpols η and κ')” value in test [5] was roughly 3 fold. Further, the “Effect on catalysis by Dpo1” value in test [6] is recorded as “not affected at all”. Moreover, the “Pol activity relative to DMSO control, Dpo1” value in test [6] (mean (±SD)) is reported as 118 (±15) %.
